Only some compounds are listed: those with a hit (about 3.9% of all), similar ones and a draw of the others.
UPR CHOP act = activators of apoptotic arm of unfolded protein response (CHOP). hit rate 0.34% among 330,000. AID 449763. CHO-CHOP luciferase reporter, UPR activation, luminescence; percent of tunicamycin response over DMSO baseline. activation, % at 10 µM;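 active = at 10 µM dose, activation of 40% or more, normalized to positive control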
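Test system: CHO-CHOP cells, stable luciferase reporter of PERK-eIF2a-CHOP signalling | Quantity: 500 CHO-CHOP cells per well | Buffer or medium: F12 plus 10% serum | Compound dosing: 10 µM single point, 0.5% DMSO | Schedule: 6 h compound treatment, 37 °C | Signal: Luciferase luminescence | Control set: Tunicamycin high control, DMSO low control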
Gli-Sufu antag = antagonists of Gli-Sufu signaling. Sufu-KO-LIGHT fibroblasts, Gli luciferase reporter luminescence. inhibition, % at 5 µM. hit rate 0.74% among 340,000. AID 588413;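 active = inhibition above about 55%, limit read from the data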
CHOP inh = inhibitors of CHOP induction in ER stress response. CHO-K1 CHOP-promoter luciferase, tunicamycin-induced, 15-18 h. inhibition, % at 10 µM. hit rate 3.8% among 220,000;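 active = compounds that reduced the stress-induced luciferase reporter signal by more than about 70% of percent inhibition, limit read from the data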
Jurkat NFkB inh = lowers PMA/ionomycin-induced NF-kB signal in Jurkat cells; inhibition, % at 4 µM; hit rate 0.53% among 330,000; AID 435003; PMA/ionomycin-induced NF-kB luciferase reporter, luminescence; in the data active = inhibition above about 50%
697 NFkB inh = lowers PMA/ionomycin-induced NF-kB signal in 697 B cells | 697 B-cell NF-kB luciferase reporter, 16 h | inhibition, % at 4 µM | hit rate 0.33% among 330,000 | AID 435022; in the data active = inhibition above about 35%
UPR XBP1 act = activators of adaptive arm of unfolded protein response (XBP1); CHO-XBP1 luciferase reporter, IRE1-XBP1 UPR activation, luminescence; percent of tunicamycin response, DMSO as zero; activation, % at 20 µM; hit rate 0.33% among 330,000;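 active = versus positive control, 20 µM dose yields 30% or more activation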
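Assay system: IRE1-XBP1 luciferase reporter CHO line. Input: 1000 cells/well. Buffer or medium: F12 with 10% serum. Doses: 20 µM, 1% DMSO. Times: overnight seeding at 37 °C, 6 h compound treatment at 37 °C. Technique: Steady-Glo luciferase glow luminescence, 10 min after reagent addition.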
Jurkat NFkB conf = lowers PMA/ionomycin-induced NF-kB signal in Jurkat cells; shares compounds with Jurkat NFkB inh; Jurkat NF-kB luciferase, 16 h; inhibition, % at 4 µM; hit rate 27% among 2,700; AID 435020;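 active = inhibition reaching about 45% at 4 µM in either replicate, limit read from the data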
Hits are given with their value.

For O=C(COc1ccc(C(=O)c2ccccc2)cc1)NCc1ccc(F)cc1 the results were UPR CHOP act inactive, Gli-Sufu antag inactive, CHOP inh inactive, Jurkat NFkB inh 69, 697 NFkB inh inactive, UPR XBP1 act inactive and Jurkat NFkB conf inactive.
`CCc1cccc(OCC(O)Cn2c(N3CCCCC3)nc3c2c(=O)[nH]c(=O)n3C)c1` (configuration not stated) gave UPR CHOP act inactive, Gli-Sufu antag inactive, Jurkat NFkB inh inactive, 697 NFkB inh inactive and UPR XBP1 act inactive.
For CCOC(=O)Cn1c2c(c(=N)c3ccccc31)CCC2 the results were UPR CHOP act inactive, Gli-Sufu antag inactive, CHOP inh inactive, Jurkat NFkB inh inactive, 697 NFkB inh inactive and UPR XBP1 act inactive.
O=S(=O)(NCC1(N2CCOCC2)CCCCC1)c1ccc(F)c(F)c1F was read as UPR CHOP act inactive, Gli-Sufu antag inactive, Jurkat NFkB inh inactive, 697 NFkB inh inactive and UPR XBP1 act inactive.
Screening Cc1cccn2cc(-c3ccc(F)cc3)nc12 returned UPR CHOP act inactive, Gli-Sufu antag inactive, CHOP inh inactive, Jurkat NFkB inh inactive, 697 NFkB inh inactive, UPR XBP1 act inactive and Jurkat NFkB conf inactive.
Screening CCOc1cccc(CN2CCC(n3nccc3NC(=O)C3CC3)CC2)c1O returned UPR CHOP act inactive, Gli-Sufu antag inactive, Jurkat NFkB inh inactive, 697 NFkB inh inactive and UPR XBP1 act inactive.
For COc1cc(-c2nc(-c3cccc(C)c3)no2)cc(OC)c1OC the results were UPR CHOP act inactive, Gli-Sufu antag inactive, CHOP inh inactive, Jurkat NFkB inh inactive, 697 NFkB inh inactive and UPR XBP1 act inactive.
`COCCN1CCN(C(=O)C2CCC(=O)N(Cc3ccccc3OC)C2)CC1` (configuration not stated) gave UPR CHOP act inactive, Gli-Sufu antag inactive, Jurkat NFkB inh inactive, 697 NFkB inh inactive and UPR XBP1 act inactive.
Screening Cc1cccc(NS(=O)(=O)c2ccc(C(=O)NCC(c3ccco3)N3CCCCC3)cc2)c1C (configuration not stated) returned UPR CHOP act inactive, Gli-Sufu antag inactive, Jurkat NFkB inh inactive, 697 NFkB inh inactive and UPR XBP1 act inactive.
For COc1ccc(CC(=O)OCC(=O)N(C)C2CCS(=O)(=O)C2)cc1OC (configuration not stated) the results were UPR CHOP act inactive, Gli-Sufu antag inactive, Jurkat NFkB inh inactive, 697 NFkB inh inactive and UPR XBP1 act inactive.
For COc1ccccc1NC(=O)NCc1ccc2c(c1)OCO2 the results were UPR CHOP act inactive, CHOP inh inactive, Jurkat NFkB inh inactive, 697 NFkB inh inactive and UPR XBP1 act inactive.
Screening Cc1cccc(NS(=O)(=O)c2ccc(-n3cccn3)cc2)c1C returned UPR CHOP act inactive, Gli-Sufu antag inactive, Jurkat NFkB inh inactive, 697 NFkB inh inactive and UPR XBP1 act inactive.
For O=C(Nc1ccc(S(=O)(=O)N2CCCC2)cc1)c1ccc(CN2CCc3ccccc3C2)cc1 the results were UPR CHOP act inactive, Gli-Sufu antag inactive, CHOP inh 70, Jurkat NFkB inh 75, 697 NFkB inh inactive, UPR XBP1 act inactive and Jurkat NFkB conf 75.
Screening O=[N+]([O-])c1cc(S(=O)(=O)N2CCOCC2)ccc1OCc1ccccc1C(F)(F)F returned UPR CHOP act inactive, Gli-Sufu antag inactive, Jurkat NFkB inh inactive, 697 NFkB inh inactive and UPR XBP1 act inactive.
`O=C(OC1CCCCC1)c1ccc(NC(=O)C2CCCCC2)cc1` gave UPR CHOP act inactive, Gli-Sufu antag inactive, CHOP inh inactive, Jurkat NFkB inh inactive, 697 NFkB inh inactive and UPR XBP1 act inactive.
COc1ccc(Cl)cc1NC(=O)CN(C)C(=O)c1ccc(-n2nc(C)cc2C)cc1 was read as UPR CHOP act inactive, Gli-Sufu antag inactive, Jurkat NFkB inh inactive, 697 NFkB inh inactive and UPR XBP1 act inactive.
Cc1ccc(-n2nc3c(=O)n(CC(=O)NC(C)CCc4ccccc4)nc(C)c3c2C)cc1 (configuration not stated) was read as UPR CHOP act inactive, Gli-Sufu antag inactive, Jurkat NFkB inh 52.7, 697 NFkB inh inactive, UPR XBP1 act inactive and Jurkat NFkB conf 62.9.
For Cc1noc(NS(=O)(=O)c2ccc(N/C=C\C(=O)c3cccs3)cc2)c1C the results were UPR CHOP act inactive, Gli-Sufu antag inactive, CHOP inh inactive, Jurkat NFkB inh inactive, 697 NFkB inh inactive and UPR XBP1 act inactive.
Cc1ccc(C(=O)Nc2cccc(C(=O)O)c2)cc1 was read as UPR CHOP act inactive, Gli-Sufu antag inactive, CHOP inh inactive, Jurkat NFkB inh 73, 697 NFkB inh inactive, UPR XBP1 act inactive and Jurkat NFkB conf 60.
For Cc1cccc(N2CCN(Cc3cn(C)nc3-c3ccccc3F)CC2)n1 the results were UPR CHOP act inactive, Gli-Sufu antag inactive, CHOP inh inactive, Jurkat NFkB inh 54, 697 NFkB inh inactive, UPR XBP1 act inactive and Jurkat NFkB conf inactive.
For COc1ccc(-c2noc(-c3ccccc3-c3ccccc3)n2)cc1 the results were UPR CHOP act inactive, Gli-Sufu antag inactive, CHOP inh inactive, Jurkat NFkB inh inactive, 697 NFkB inh inactive and UPR XBP1 act inactive.
For Cc1cccc(NS(=O)(=O)c2ccc(-c3cnc(C4CC4)o3)cc2)c1C the results were UPR CHOP act inactive, Gli-Sufu antag inactive, Jurkat NFkB inh 60, 697 NFkB inh inactive, UPR XBP1 act inactive and Jurkat NFkB conf 66.
`COc1ccc(/C=C2\CCCC3C2=NN(C(=O)CSc2ncn[nH]2)C3c2ccc(OC)cc2)cc1` (configuration not stated) gave UPR CHOP act inactive, Gli-Sufu antag inactive, CHOP inh inactive, Jurkat NFkB inh 61.2, 697 NFkB inh inactive, UPR XBP1 act inactive and Jurkat NFkB conf inactive.
COc1cccc(-c2cc(=O)c3cc(NC(=O)c4ccccc4)ccc3[nH]2)c1 was read as UPR CHOP act inactive, Gli-Sufu antag inactive, CHOP inh inactive, Jurkat NFkB inh 90, 697 NFkB inh inactive, UPR XBP1 act inactive and Jurkat NFkB conf 52.
CCc1cc(-c2ccc3c(c2)COc2c4ccccc4nn2-3)on1 was read as UPR CHOP act inactive, Gli-Sufu antag inactive, Jurkat NFkB inh inactive, 697 NFkB inh inactive, UPR XBP1 act inactive and Jurkat NFkB conf inactive.
`COc1ccccc1N=C1SC(C(=O)Nc2cccc(Cl)c2Cl)C(N)=C1C(N)=O` (configuration not stated) gave UPR CHOP act inactive, Gli-Sufu antag inactive, CHOP inh inactive, Jurkat NFkB inh 57.8, 697 NFkB inh inactive, UPR XBP1 act inactive and Jurkat NFkB conf inactive.
Nc1c2c(nn1-c1ccccc1)CCC2 was read as UPR CHOP act inactive, Gli-Sufu antag inactive, Jurkat NFkB inh inactive, 697 NFkB inh inactive and UPR XBP1 act inactive.
For COc1cccc(CNC(=O)Cn2c(=O)n(CCC(=O)N3CCCCC3)c(=O)c3sccc32)c1 the results were UPR CHOP act inactive, Gli-Sufu antag inactive, Jurkat NFkB inh inactive, 697 NFkB inh inactive and UPR XBP1 act inactive.
For CCOC(=O)c1oc2ccc(S(=O)(=O)n3nc(-c4ccc(OC)cc4)cc3N)cc2c1C the results were UPR CHOP act inactive, Gli-Sufu antag inactive, CHOP inh inactive, Jurkat NFkB inh 58, 697 NFkB inh inactive, UPR XBP1 act inactive and Jurkat NFkB conf inactive.

Compound activity (PubChem)
